{"data": "Assay results collected from several papers", "target": "Mitogen-activated protein kinase 12 (MAPK12, Homo sapiens, UniProt P53778)", "Residues used in one study (P53778 1-367)": "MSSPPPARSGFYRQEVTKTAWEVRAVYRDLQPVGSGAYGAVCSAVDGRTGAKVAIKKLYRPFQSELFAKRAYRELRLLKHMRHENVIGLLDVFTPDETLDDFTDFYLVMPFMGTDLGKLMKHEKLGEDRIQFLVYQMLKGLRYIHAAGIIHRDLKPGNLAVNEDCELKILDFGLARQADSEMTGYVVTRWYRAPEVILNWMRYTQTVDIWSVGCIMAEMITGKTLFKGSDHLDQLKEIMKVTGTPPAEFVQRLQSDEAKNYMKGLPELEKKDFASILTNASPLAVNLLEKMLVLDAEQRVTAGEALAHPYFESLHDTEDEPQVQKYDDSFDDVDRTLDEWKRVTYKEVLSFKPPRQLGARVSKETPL", "note": "Lines come from different studies, so protocols differ."}
{"SMILES": "CC(C)(C)c1cc(C=C(C#N)C#N)cc(Br)c1O", "read-out": "enzyme activity", "action": "inhibitor", "tested at": "0.5 µM", "measurement": "remaining activity", "value": "102%"}
{"SMILES": "Cc1nn(C)cc1-c1nc2c(N3CCN(Cc4ccc(Cl)cc4)CC3)c(Cl)cnc2[nH]1", "read-out": "binding", "method": "competition with immobilised ligand", "tested at": "1 µM", "measurement": "remaining binding", "value": "100%"}
{"SMILES": "Nc1ncc(-c2nc(N3CCOCC3)nc(N3CCOCC3)n2)c(C(F)F)n1", "read-out": "binding", "method": "competition with immobilised ligand", "tested at": "10 µM", "measurement": "remaining binding", "value": "100%"}
{"SMILES": "Cn1cc(-c2cc(F)cc(N3CCn4c(cc5c4CCCC5)C3=O)c2CO)cc(Nc2ccc(N3CCN(C4COC4)CC3)cn2)c1=O", "read-out": "enzyme activity", "action": "inhibitor", "tested at": "0.1 µM", "measurement": "inhibition", "value": "16%"}
{"SMILES": "COc1ncccc1-c1cnn2ccc(N3CCN(C(=O)OC(C)C)CC3)nc12", "read-out": "binding", "method": "competition with immobilised ligand", "tested at": "1 µM", "measurement": "remaining binding", "value": "100%"}
{"SMILES": "Cn1cncc1[C@](O)(COc1ccc(C#N)cc1-c1ccc(OC(F)(F)F)cc1)c1ccc(C#N)cc1", "read-out": "cell-free assay", "method": "competition with immobilised ligand", "tested at": "1 µM", "measurement": "remaining binding", "value": "100%"}
{"SMILES": "O=c1[nH]c2ccccc2n1C1CCN(Cc2ccc(-c3[nH]c4cc5ncnc5cc4nc3-c3ccccc3)cc2)CC1", "read-out": "cell-free assay", "tested at": "0.5 µM", "measurement": "remaining signal", "value": "93.1%"}
{"SMILES": "Cn1cc(-c2cccc(N3CCc4c(sc5c4CC(C)(C)C5)C3=O)c2CO)cc(Nc2ccncn2)c1=O", "read-out": "enzyme activity", "action": "inhibitor", "tested at": "1 µM", "measurement": "inhibition", "value": "11%"}
